According to ChEMBL document CHEMBL1145462, “In vivo pharmacodynamic activity of the glycopeptide dalbavancin” (Antimicrob Agents Chemother, 2007):

How the values were obtained:
[1] = test system: Staphylococcus aureus; test: AUC/MIC ratio of Staphylococcus aureus 31005 infected neutropenic mouse thigh infection model at 127 mg/kg, ip administered every 72 hrs by 2-log killing experiment; format: functional; settings: route intraperitoneal
[2] = Half life in bacterial pathogen-infected neutropenic Swiss ICR mouse thigh infection model at 40 mg/kg, ip; format: ADME, organism-based; design: dose 40 mg/kg, route intraperitoneal; settings: in vivo
Summary of the method: (§1)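 Thigh-infected neutropenic mice received single intraperitoneal doses (2.5, 5, 10, 20, 40, 80 mg/kg; 0.2 ml/dose). Blood was drawn by retroorbital aspiration from groups of three mice at 0.5, 1, 2, 4, 6, 24, 48, 72 and 96 h. Plasma levels were measured by microbiologic assay with Bacillus subtilis (detection limit 0.10 mg/liter). Noncompartmental analysis was used: half-life by linear least-squares regression, AUC by trapezoidal rule.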

[3] = test system: Staphylococcus aureus; test: Bactericidal activity against […] Staphylococcus aureus ATCC 29213 infected neutropenic Swiss ICR mouse thigh infection model assessed as drug level causing 2-log reduction of bacterial count at 15 mg/kg, ip dosed every 36 hrs; format: functional; settings: route intraperitoneal
[4] = test system: Staphylococcus aureus; test: AUC/MIC ratio of methicillin-resistant Staphylococcus aureus infected neutropenic mouse thigh infection model at 45.3 mg/kg, ip administered every 24 hrs by 1-log killing experiment; format: functional; settings: route intraperitoneal
[5] = test system: Staphylococcus aureus; test: AUC/MIC ratio of Staphylococcus aureus 33591 infected neutropenic mouse thigh infection model at 114 mg/kg, ip administered every 72 hrs by 2-log killing experiment; format: functional; settings: route intraperitoneal
[6] = Half life in bacterial pathogen-infected neutropenic Swiss ICR mouse thigh infection model at 5 mg/kg, ip; format: ADME, organism-based; design: dose 5 mg/kg, route intraperitoneal; settings: in vivo; summary of the method: as §1
[7] = test system: Staphylococcus aureus; test: AUC/MBC ratio of Staphylococcus aureus ATCC 25923 infected neutropenic mouse thigh infection model at 60 mg/kg, ip administered every 24 hrs by 2-log killing experiment; format: functional; settings: route intraperitoneal
[8] = test system: Staphylococcus aureus; test: AUC/MBC ratio of Staphylococcus aureus Smith infected neutropenic mouse thigh infection model at 73.5 mg/kg, ip administered every 24 hrs by 2-log killing experiment; format: functional; settings: route intraperitoneal
[9] = Cmax in bacterial pathogen-infected neutropenic Swiss ICR mouse thigh infection model at 40 mg/kg, ip; format: ADME, organism-based; design: dose 40 mg/kg, route intraperitoneal; settings: in vivo; summary of the method: as §1
[10] = test system: Streptococcus pneumoniae; test: AUC/MIC ratio of Streptococcus pneumoniae 1199 infected neutropenic mouse thigh infection model at 0.85 mg/kg, ip administered every 72 hrs by 1-log killing experiment; format: functional; settings: route intraperitoneal
[11] = test system: Staphylococcus aureus; test: AUC/MBC ratio of Staphylococcus aureus 33591 infected neutropenic mouse thigh infection model at 93 mg/kg, ip administered every 72 hrs by 1-log killing experiment; format: functional; settings: route intraperitoneal
[12] = test system: Staphylococcus aureus; test: AUC/MIC ratio of Staphylococcus aureus 31005 infected neutropenic mouse thigh infection model at 94.6 mg/kg, ip administered every 72 hrs by 1-log killing experiment; format: functional; settings: route intraperitoneal
[13] = AUC in bacterial pathogen-infected neutropenic Swiss ICR mouse thigh infection model at 40 mg/kg, ip; format: ADME, organism-based; design: dose 40 mg/kg, route intraperitoneal; settings: in vivo; summary of the method: as §1
[14] = test system: Staphylococcus aureus; test: AUC/MBC ratio of Staphylococcus aureus 31005 infected neutropenic mouse thigh infection model at 49.3 mg/kg, ip administered every 24 hrs by static effect experiment; format: functional; settings: route intraperitoneal
[15] = test system: Staphylococcus aureus; test: AUC/MIC ratio of Staphylococcus aureus Smith infected neutropenic mouse thigh infection model at 50.7 mg/kg, ip administered every 24 hrs by 1-log killing experiment; format: functional; settings: route intraperitoneal
[16] = test system: Streptococcus pneumoniae; test: Bactericidal activity against penicillin-susceptible Streptococcus pneumoniae ATCC 10813 infected neutropenic Swiss ICR mouse thigh infection model assessed as drug level causing 1-log reduction of bacterial count at 0.71 mg/kg, ip dosed every 72 hrs; format: functional; settings: route intraperitoneal
Summary of the method: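 Neutropenic mice (cyclophosphamide ip 150 mg/kg day −4, 100 mg/kg day −1, then every 48 h) received 0.1 ml log-phase inoculum per thigh under halothane. Intraperitoneal dalbavancin started 2 h later and was given for 6 days at q12h, q24h, q36h or q72h, two mice per regimen. Thigh CFU were counted at 144 h. Endpoint doses relative to start-of-therapy counts came from Hill-model nonlinear regression and are expressed per 24 h.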

[17] = test system: Streptococcus pneumoniae; test: AUC/MIC ratio of Streptococcus pneumoniae ATCC 10813 infected neutropenic mouse thigh infection model at 1.75 mg/kg, ip administered every 24 hrs by 2-log killing experiment; format: functional; settings: route intraperitoneal
[18] = test system: Staphylococcus aureus; test: AUC/MBC ratio of Staphylococcus aureus Smith infected neutropenic mouse thigh infection model at 148 mg/kg, ip administered every 72 hrs by 2-log killing experiment; format: functional; settings: route intraperitoneal
[19] = test system: Staphylococcus aureus; test: AUC/MIC ratio of Staphylococcus aureus ATCC 25923 infected neutropenic mouse thigh infection model at 51.2 mg/kg, ip administered every 24 hrs by 1-log killing experiment; format: functional; settings: route intraperitoneal
[20] = test system: Staphylococcus aureus; test: AUC/MIC ratio of Staphylococcus aureus 33591 infected neutropenic mouse thigh infection model at 27.7 mg/kg, ip administered every 24 hrs by 1-log killing experiment; format: functional; settings: route intraperitoneal
[21] = test system: Streptococcus pneumoniae; test: AUC/MIC ratio of Streptococcus pneumoniae 1325 infected neutropenic mouse thigh infection model at 1.16 mg/kg, ip administered every 72 hrs by 2-log killing experiment; format: functional; settings: route intraperitoneal
[22] = test system: Streptococcus pneumoniae; test: AUC/MIC ratio of Streptococcus pneumoniae 1325 infected neutropenic mouse thigh infection model at 0.83 mg/kg, ip administered every 72 hrs by static effect experiment; format: functional; settings: route intraperitoneal
[23] = test system: Staphylococcus aureus; test: AUC/MBC ratio of Staphylococcus aureus 31005 infected neutropenic mouse thigh infection model at 67.7 mg/kg, ip administered every 72 hrs by static effect experiment; format: functional; settings: route intraperitoneal
[24] = test system: Staphylococcus aureus; test: AUC/MBC ratio of Staphylococcus aureus ATCC 25923 infected neutropenic mouse thigh infection model at 160 mg/kg, ip administered every 72 hrs by static effect experiment; format: functional; settings: route intraperitoneal
[25] = test system: Staphylococcus aureus; test: AUC/MBC ratio of methicillin-resistant Staphylococcus aureus infected neutropenic mouse thigh infection model at 43 mg/kg, ip administered every 72 hrs by static effect experiment; format: functional; settings: route intraperitoneal
[26] = test system: Staphylococcus aureus; test: AUC/MBC ratio of Staphylococcus aureus Smith infected neutropenic mouse thigh infection model at 59 mg/kg, ip administered every 72 hrs by static effect experiment; format: functional; settings: route intraperitoneal
[27] = Half life in bacterial pathogen-infected neutropenic Swiss ICR mouse thigh infection model at 10 mg/kg, ip; format: ADME, organism-based; design: dose 10 mg/kg, route intraperitoneal; settings: in vivo; summary of the method: as §1
[28] = test system: Staphylococcus aureus; test: AUC/MIC ratio of Staphylococcus aureus 307109 infected neutropenic mouse thigh infection model at 34 mg/kg, ip administered every 72 hrs by 1-log killing experiment; format: functional; settings: route intraperitoneal
[29] = test system: Streptococcus pneumoniae; test: Bactericidal activity in Streptococcus pneumoniae ATCC 10813 infected neutropenic mouse thigh infection model assessed as drug level causing 1-log reduction of bacterial count at 4.13 mg/kg/6days; format: functional
[30] = test system: Staphylococcus aureus; test: AUC/MIC ratio of Staphylococcus aureus Smith infected neutropenic mouse thigh infection model at 148 mg/kg, ip administered every 72 hrs by 2-log killing experiment; format: functional; settings: route intraperitoneal
[31] = test system: Staphylococcus aureus; test: AUC/MIC ratio of Staphylococcus aureus ATCC 25923 infected neutropenic mouse thigh infection model at 214 mg/kg, ip administered every 72 hrs by 2-log killing experiment; format: functional; settings: route intraperitoneal
[32] = test system: Staphylococcus aureus; test: AUC/MIC ratio of Staphylococcus aureus ATCC 25923 infected neutropenic mouse thigh infection model at 160 mg/kg, ip administered every 72 hrs by static effect experiment; format: functional; settings: route intraperitoneal
[33] = test system: Streptococcus pneumoniae; test: AUC/MIC ratio of Streptococcus pneumoniae 1199 infected neutropenic mouse thigh infection model at 0.57 mg/kg, ip administered every 24 hrs by 2-log killing experiment; format: functional; settings: route intraperitoneal
[34] = test system: Staphylococcus aureus; test: AUC/MIC ratio of methicillin-resistant Staphylococcus aureus infected neutropenic mouse thigh infection model at 53.5 mg/kg, ip administered every 24 hrs by 2-log killing experiment; format: functional; settings: route intraperitoneal

SMILES: CN[C@H]1C(=O)N[C@@H]2Cc3ccc(cc3)Oc3cc4cc(c3O[C@@H]3O[C@H](C(=O)O)[C@@H](O)[C@H](O)[C@H]3NC(=O)CCCCCCCCC(C)C)Oc3ccc(cc3Cl)[C@@H](O)[C@@H]3NC(=O)[C@H](NC(=O)[C@@H]4NC(=O)[C@@H](NC2=O)c2cc(cc(O)c2Cl)Oc2cc1ccc2O)c1ccc(O)c(c1)-c1c(O[C@H]2O[C@H](CO)[C@@H](O)[C@H](O)[C@@H]2O)cc(O)cc1[C@@H](C(=O)NCCCN(C)C)NC3=O [DALBAVANCIN]
- RatioAUC/MIC [1]: 364
- half-life [2]: 10.4 h
- Activity [3]: 122
- RatioAUC/MIC [4]: 452
- RatioAUC/MIC [5]: 195
- half-life [6]: 9.6 h
- Ratio [7]: 69.3
- Ratio [8]: 173
- Cmax [9]: 385 µg/mL
- RatioAUC/MIC [10]: 12.1
- Ratio [11]: 76.6
- RatioAUC/MIC [12]: 325
- AUC [13]: 10600 µg·h/mL
- Ratio [14]: 242
- RatioAUC/MIC [15]: 248
- Activity [16]: 0.77
- RatioAUC/MIC [17]: 9.9
- Ratio [18]: 122
- RatioAUC/MIC [19]: 250
- RatioAUC/MIC [20]: 121
- RatioAUC/MIC [21]: 17.6
- RatioAUC/MIC [22]: 6
- Ratio [23]: 112
- Ratio [24]: 66
- Ratio [25]: 35.3
- Ratio [26]: 46.1
- half-life [27]: 12.5 h
- RatioAUC/MIC [28]: 108
- Activity [29]: 4.38
- RatioAUC/MIC [30]: 254
- RatioAUC/MIC [31]: 367
- RatioAUC/MIC [32]: 274
- RatioAUC/MIC [33]: 22.7
- RatioAUC/MIC [34]: 519
